High-throughput results (PubChem)
Rows were chosen to be rich in hits. Some 1.6% of all compounds tested hit in one or more screens of this group.
TDP2 inh: blocks human TDP2 phosphodiesterase activity. O95551. recombinant TDP2, T5PNP hydrolysis, p-nitrophenol absorbance 415 nm. inhibition, % at 12.8 µM. 370,000 tested, 0.34% active. AID 720702;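 active = inhibition above the mean of all tested compounds plus 3 SD, set per campaign, cut at about 25% in these data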
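Evaluation: % inhibition relative to enzyme-containing and enzyme-free wells. Material: recombinant human TDP2. Benchmarks: enzyme-free and DMSO wells. Timing: enzyme reaction with compound for 2 h at 37 °C. Compound dosing: 12.8 µM only. Measured by: p-Nitrophenol epi absorbance. Reagent: T5PNP substrate at 5 mM, a TopII-DNA adduct mimic. Replication: single well per compound.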
Apaf-1 inh: inhibitors of human Apaf-1 apoptosome; O14727; reconstituted apoptosome caspase-3 activity, DEVD-Rh110 fluorescence; inhibition, % at 20 µM; 330,000 tested, 0.71% active; AID 489030; active = inhibition of at least 40% at 20 µM
Target sequence (O14727 whole entry, looked up): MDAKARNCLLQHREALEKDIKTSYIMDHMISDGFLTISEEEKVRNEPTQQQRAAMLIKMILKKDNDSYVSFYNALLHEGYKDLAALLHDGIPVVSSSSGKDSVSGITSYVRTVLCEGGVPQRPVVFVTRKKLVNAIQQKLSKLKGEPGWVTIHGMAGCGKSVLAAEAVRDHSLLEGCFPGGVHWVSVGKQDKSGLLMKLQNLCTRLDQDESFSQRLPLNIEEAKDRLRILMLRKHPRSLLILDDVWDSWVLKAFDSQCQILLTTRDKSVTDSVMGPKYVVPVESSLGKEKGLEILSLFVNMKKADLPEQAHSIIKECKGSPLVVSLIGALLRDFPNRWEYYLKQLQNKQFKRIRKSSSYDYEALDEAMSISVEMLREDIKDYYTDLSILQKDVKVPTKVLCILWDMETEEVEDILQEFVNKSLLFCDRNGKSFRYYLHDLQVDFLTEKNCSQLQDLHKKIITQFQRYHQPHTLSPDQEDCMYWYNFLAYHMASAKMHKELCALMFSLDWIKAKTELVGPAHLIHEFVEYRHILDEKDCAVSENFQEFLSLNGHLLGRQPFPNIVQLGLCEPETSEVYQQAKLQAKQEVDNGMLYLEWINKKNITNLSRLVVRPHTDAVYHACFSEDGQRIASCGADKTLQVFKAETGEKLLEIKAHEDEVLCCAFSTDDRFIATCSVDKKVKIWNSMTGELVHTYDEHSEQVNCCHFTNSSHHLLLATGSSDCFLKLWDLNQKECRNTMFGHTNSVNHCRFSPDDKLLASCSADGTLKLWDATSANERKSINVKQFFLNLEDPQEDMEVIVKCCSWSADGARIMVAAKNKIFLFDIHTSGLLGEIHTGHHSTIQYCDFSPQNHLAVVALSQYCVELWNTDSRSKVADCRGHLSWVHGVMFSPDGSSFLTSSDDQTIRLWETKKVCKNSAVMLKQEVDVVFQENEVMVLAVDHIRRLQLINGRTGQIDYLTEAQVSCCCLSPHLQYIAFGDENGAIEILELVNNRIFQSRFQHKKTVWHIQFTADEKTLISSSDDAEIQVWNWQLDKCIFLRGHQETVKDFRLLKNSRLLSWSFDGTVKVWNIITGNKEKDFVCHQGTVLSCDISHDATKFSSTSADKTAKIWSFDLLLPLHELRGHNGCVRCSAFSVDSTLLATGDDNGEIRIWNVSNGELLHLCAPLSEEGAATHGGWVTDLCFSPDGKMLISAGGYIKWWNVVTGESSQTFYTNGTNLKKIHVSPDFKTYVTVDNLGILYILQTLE
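System: reconstituted apoptosome with Apaf-1, cytochrome c, caspase-9, procaspase-3, dATP; Signal: Rh110 fluorescence intensity; Schedule: 30 min compound preincubation, 50 min activation, room temperature; Reagent: cytochrome c trigger plus (Z-DEVD)2-Rh110 caspase-3 substrate.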
SUMO HTRF inh: blocks human SUMOylation mediated by UBC9. P63279. inhibition, % at 35 µM. 290,000 tested, 0.36% active. HTRF SUMOylation assay, SAE1/SAE2 + UBC9, in vitro; in the data active = inhibition above about 50%, passing the limit was not always enough; inconclusive = no clear call, values can overlap the other calls
GSTO1 counter: GSTO1 inhibition, counter-screen for RBBP9 inhibitors; P78417; recombinant GSTO1, activity-based probe fluorescence polarization; inhibition, % at 5.96 µM; 300,000 tested, 1.1% active; AID 1974;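 active = inhibition above the campaign mean inhibition plus 3 SD, cut at about 35% in these data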
JMJD2C inh: human JMJD2C demethylase inhibition | inhibition, % at 2.35 µM | Q9H3R0 | GST-JMJD2C(1-420) H3K9me3 demethylation, DELFIA europium | 330,000 tested, 0.069% active | AID 2099;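 active = more than half of a compound's replicate wells show inhibition beyond 50%, single wells judged on their own value; inconclusive = some, but no more than half, of replicates pass 50% inhibition; inactive = no replicate passes 50% inhibition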;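 also: signal counts dimethyl H3K9 product captured on neutravidin plate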
PAD4 inh: blocks human protein arginine deiminase 4. Q9UM07. recombinant PAD4, RCA probe fluorescence polarization. inhibition, % at 6.36 µM. 330,000 tested, 0.41% active. AID 485272;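 active = percent inhibition above a cutoff equal to the mean of all tested compounds plus 3 SD, cut at about 15% in these data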
TDP2 inh conf: human TDP2 inhibition, confirmation; inhibition, % at 12.8 µM; recombinant human TDP2, absorbance read-out; AID 743263; shares compounds with TDP2 inh; 1,100 tested, 22% active; in the data active = inhibition above about 25%
A number is an active result; n = inactive; u = inconclusive; x = not tested or not shown.

SMILES	TDP2 inh	Apaf-1 inh	SUMO HTRF inh	GSTO1 counter	JMJD2C inh	PAD4 inh	TDP2 inh conf
CN(C)CCCN(C(=O)c1ccc(S(=O)(=O)N2CCOCC2)cc1)c1nc2cc3c(cc2s1)OCO3	n	n	n	n	n	n	x
Cc1cc(-c2ccc(C)c(S(=O)(=O)NCc3ccc(OC(C)C)cc3)c2)on1	31.6	n	n	n	n	n	n
COc1cc2c(=O)n(CCC(=O)NCC3CCCO3)c(=O)n(CC(=O)Nc3ccc(F)cc3)c2cc1OC (stereo not drawn)	24.5	n	n	n	n	n	n
COc1ccc(-c2[nH][nH]c(=O)c2NC(=O)c2ccc(C)cc2)cc1	25	x	x	x	x	x	30
CC(=O)c1cc(OC(=O)N2CCOCC2)ccc1OC(=O)N1CCOCC1	74.5	n	n	n	n	n	n
COc1ccc(CN2C/C(=C/c3ccc(C)cc3)N3C(=O)C[C@@H](c4ccccc4)N=C23)c(OC)c1	n	x	x	x	x	x	x
CCN(CCCNS(=O)(=O)c1cc(-c2cc(C)no2)ccc1C)Cc1ccccc1	47.5	n	n	n	n	n	n
O=C(O)CSc1cc(NS(=O)(=O)c2cccc([N+](=O)[O-])c2)c2ccccc2c1O	63	x	88	x	n	x	70
O=C(NC1CCCCN(Cc2cccc(Cl)c2)C1=O)c1ccc(COc2ccccc2)cc1 (stereo not drawn)	n	x	x	x	x	x	x
Cc1cc(C)c(C#N)c(N2CCCC(C(N)=O)C2)n1 (stereo not drawn)	n	n	n	n	n	n	x
CCOC(=O)c1c(CC(C)C)csc1NC(=O)C(C)C	n	n	n	n	n	n	x
COc1cc(C=c2c3ccccc3n3c2cc(-c2ccccc2)[n+]3C)cc(OC)c1OC	39	x	x	x	x	x	43
O=C(Cn1nc(-c2ccccc2)c2ccccc21)Oc1ccccc1	n	x	x	x	x	x	x
COc1ccc2nc(NC(=O)CN3C(=O)NC4(CCCC4)C3=O)sc2c1	63.2	n	x	n	n	n	n
COc1cc(Br)c(C2C(C#N)=C(N)Oc3n[nH]c(-c4cccnc4)c32)cc1OC (stereo not drawn)	43.4	n	n	n	n	n	n
CCOc1ccc(C(=O)N/N=C/c2cc([N+](=O)[O-])cs2)cc1	n	n	n	n	n	n	x
CN(Cc1ccccc1)C(=O)OCc1cn(Cc2cc(F)ccc2F)nn1	n	x	x	x	x	x	x
O=C(NCC(c1ccco1)N1CCOCC1)c1c(F)cccc1F (stereo not drawn)	24.9	n	x	n	n	n	n
CCOC(=O)C1CCN(S(=O)(=O)c2cc(C(=O)N3CCCCC3)ccc2OC)CC1	25	n	n	n	n	n	n
O=[N+]([O-])c1ccc(S(=O)(=O)NCC2COc3ccccc3O2)cc1 (stereo not drawn)	24.7	n	x	n	n	n	n
COc1ccc(NC(=O)c2ccc(-n3c(C)ccc3C)cc2)c(OC)c1	30	n	n	n	n	n	n
Cc1ccc(NCC(=O)N=Nc2c(O)[nH]c3ccc([N+](=O)[O-])cc23)cc1	n	n	n	n	n	n	x
COc1cc(/C=C2\SC(N)=NC2=O)ccc1OCC(=O)Nc1ccc(C)cc1	n	n	n	n	n	n	x
Cc1ccccc1Cn1cc(NC(=O)CCCn2nc([N+](=O)[O-])cc2C)cn1	n	n	n	n	n	n	x
COc1ccc(C(=O)N[C@@H]2CC[C@@]34CCCN3C(=O)CCC[C@H]4[C@H]2C)cc1	n	x	x	x	x	x	x
SMILES	TDP2 inh	Apaf-1 inh	SUMO HTRF inh	GSTO1 counter	JMJD2C inh	PAD4 inh	TDP2 inh conf
CCNC(=S)NNC(=O)c1ccc(OC)cc1	65	n	n	n	n	n	n
O=C(C1CCCN(S(=O)(=O)c2ccc(Br)s2)C1)N1CCN(Cc2ccccc2)CC1 (stereo not drawn)	n	x	x	x	x	x	x
COc1ccc(-n2c(SCC(=O)Nc3ccc(S(=O)(=O)Nc4nccs4)cc3)nnc2-c2ccccc2)cc1	n	x	x	x	x	x	x
CC(CCc1ccccc1)NC(=O)CNC(=O)N1CC(=O)Nc2ccccc21 (stereo not drawn)	25.1	n	n	n	n	n	n
CCOc1ccc(-c2[nH]nc3c2C(c2ccc4c(c2)OCO4)C(C#N)=C(N)O3)cc1OC (stereo not drawn)	27.2	n	n	n	n	n	n
O[C@H](COc1cccc(C(F)(F)F)c1)CN1CCC(C(O)(c2ccccc2)c2ccccc2)CC1	n	x	x	x	x	x	x
Cc1cc(N2CCCC2)c(C)cc1C=O	n	n	n	n	n	n	x
CCCN1CCC2(CC1)NC(C(=O)O)Cc1c2[nH]c2ccccc12 (stereo not drawn)	x	n	n	x	n	x	x
C=CCN1C(=O)[C@@H](CC(=O)NCc2cccc(C(F)(F)F)c2)[C@]2(C(=O)OC)CCCCC=C12	n	x	x	x	x	x	x
O=S(=O)(Nc1cc(Sc2cccc3cccnc23)c(O)c2ccccc12)c1ccccc1	33	x	n	x	n	x	n
